The target of assay [1] is 5-hydroxytryptamine receptor 6 (Rattus norvegicus, UniProt P31388). Kind of assay: Binding affinity against 5-hydroxytryptamine 6 receptor from CHO cell membranes using [3H]5-HT as the radioligand. Summed up: (§1)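 Binding by the Johansson et al. method. 5-HT2A used [3H]ketanserin and 5-HT2C used [3H]mesulergine, both on rat cortex. 5-HT6 and 5-HT7 used [3H]-5-HT on CHO cell membranes expressing the rat receptors.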

A short description of assay [2]: Potentiation of K+ stimulated release of [3H]-5-HT from brain slices at a concentration of 10 nM. (activity expressed as ratio of S2 (second stimulation)/S1(first stimulation)). Type of assay: functional, Rattus norvegicus. Summed up:
(§2)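 Rat occipital cortex slices (0.3 × 0.3 mm) preloaded with [3H]-5-HT, superfused at 0.4 mL/min with oxygenated Krebs-Henseleit pH 7.4 containing 2.5 μM citalopram. Two 4-min 25 mM KCl pulses at 62 and 98 min, compound present for 72 min spanning S2. Fractional release counted by liquid scintillation. S2/S1 ratio reported, also as % of control; n=3–8.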

A short description of assay [3]: Antagonism of the induced potentiation of K+ stimulated [3H]5-HT release from brain slices with 5-HT (1000 nM) at a concentration of 1000 nM. The class given is functional, Rattus norvegicus. The method, boiled down:
(§3)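 Rat occipital cortex slices (0.3 × 0.3 mm) were preloaded with [3H]-5-HT and superfused at 0.4 mL/min with oxygenated Krebs-Henseleit buffer, pH 7.4, containing 2.5 μM citalopram. After a 50 min wash, 4-min fractions were collected. 25 mM KCl was applied for 4 min at 62 min and again at 98 min. Test compound and 5-HT were given together in the same solution for 72 min. Fraction and slice radioactivity were counted by liquid scintillation. S2/S1 was expressed as % of control; Dunnett's t-test after ANOVA.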

Assay [4] is described as follows: Antagonism of the induced potentiation of K+ stimulated [3H]5-HT release from brain slices with 5-HT (100 nM) at a concentration of 1000 nM. The class given is functional, Rattus norvegicus. The method, boiled down:
as §3

The species named for assay [5] is Rattus norvegicus. Nature of the assay: Percent control of the stimulation ratio S2 (second stimulation)/S1(first stimulation) at a concentration of 1000 nM. (p<0.05). Type of assay: functional.
The species entered for assay [6] is Rattus norvegicus. Kind of assay: Percent control of the stimulation ratio S2 (second stimulation)/S1(first stimulation) at a concentration of 100 nM. (P<0.05). Type of assay: functional.
The species named for assay [7] is Rattus norvegicus. Nature of the assay: Percent control of the stimulation ratio S2 (second stimulation)/S1(first stimulation) at a concentration of 10 nM. (P>0.05). The class given is functional.
The nature of assay [8]: Antagonism of the induced potentiation of K+ stimulated [3H]5-HT release from brain slices with 5-HT (1000 nM) at a concentration of 1000nM, expressed as percent of control. The class given is functional, Rattus norvegicus. Further details: scale not given: the % may be the effect or the level left. Summed up: (§4)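 Superfused rat occipital cortex slices (0.3 × 0.3 mm) preloaded with [3H]-5-HT; Krebs-Henseleit pH 7.4 with 2.5 μM citalopram, 0.4 mL/min. Two 4-min 25 mM KCl pulses (62 and 98 min). Compound and 5-HT were given in the same solution. Fractions and slices were counted by scintillation. S2/S1 is expressed as % of control.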

Assay [9] in a line: Antagonism of the induced potentiation of K+ stimulated [3H]-5-HT release from brain slices with 5-HT (100 nM) at a concentration of 1000 nM, expressed as percent of control. The class given is functional, Rattus norvegicus. Further details: scale not given: the % may be the effect or the level left. The method, boiled down: as §4
The nature of assay [10]: Potentiation of K+ stimulated release of [3H]5-HT from brain slices at a concentration of 0 nM. (activity expressed as ratio of S2 (second stimulation)/S1(first stimulation)). The class given is functional, Rattus norvegicus.
Assay [11] is described as follows: Potentiation of K+ stimulated release of [3H]5-HT from brain slices at a concentration of 1000 nM. (activity expressed as ratio of S2 (second stimulation)/S1(first stimulation)). The class given is functional, Rattus norvegicus. Summed up:
as §2

A short description of assay [12]: Potentiation of K+ stimulated release of [3H]5-HT from brain slices at a concentration of 100 nM. (activity expressed as ratio of S2 (second stimulation)/S1(first stimulation)). The class given is functional, Rattus norvegicus. Summed up: as §2
The nature of assay [13]: Effect on 5-HIAA/5-HT turnover in Frontal cortex of rat brain, expressed as percent of control. The class given is functional. The method, boiled down:
(§5)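 Rats received compound 20 mg/kg sc or saline 30 min before NSD 1015 (3-hydroxybenzylhydrazine dihydrochloride), 100 mg/kg sc. They were killed 30 min later. Hypothalamus, hippocampus, frontal cortex and striatum were dissected, frozen on dry ice and stored at -70 °C. 5-HTP, 5-HT and 5-HIAA were measured by HPLC and expressed as % of saline control.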

The nature of assay [14]: Effect on 5-HTP turnover in Frontal cortex of rat brain, expressed as percent of control. The class given is functional. Summed up:
as §5

The target in assay [15] is Muscarinic acetylcholine receptor M3 (Rattus norvegicus, UniProt P08483). Nature of the assay: Binding affinity against Muscarinic acetylcholine receptor using [3H]QNB as the radioligand.
Assay [16] concerns Rattus norvegicus. Kind of assay: Effect on the wet dog shake response(WDS) in rats after 10 determinations at a dose of 3 mg/kg, sc pretreated with saline. The class given is functional. The note with it: route subcutaneous. Summed up:
(§6)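 Rats were pretreated with pCPA 200 mg/kg ip or saline at 72 and 48 h before compound, 3 mg/kg sc. Wet dog shakes (whole-body and head shakes) were counted from 5 to 65 min after injection. Groups of 8-10 rats were compared with saline-treated rats (n = 30), Dunnett's t-test after ANOVA.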

The test system of assay [17] is Rattus norvegicus. Nature of the assay: Effect on the wet dog shake response(WDS) in rats after 9 determinations at a dose of 3mg/kg, sc pretreated with 200 mg/kg ip of pCPA. The class given is functional. The note with it: route subcutaneous. Summed up:
as §6

Assay [18] is filed under the species Rattus norvegicus. Kind of assay: Effect on 5-HIAA/5-HT turnover in Hippocampus of rat brain, expressed as percent of control. Type of assay: functional. The method, boiled down:
as §5

The species named for assay [19] is Rattus norvegicus. Nature of the assay: Effect on 5-HTP turnover in Hippocampus of rat brain, expressed as percent of control. The class given is functional. Summed up: as §5
Assay [20] is filed under the species Rattus norvegicus. Nature of the assay: Effect on 5-HIAA/5-HT turnover in Hyphalamus of rat brain, expressed as percent of control. Type of assay: functional. Summed up: as §5
For assay [21], the species on record is Rattus norvegicus. Kind of assay: Effect on 5-HTP turnover in hypothalamus of rat brain, expressed as percent of control. Type of assay: functional. Summed up: as §5
The species named for assay [22] is Rattus norvegicus. Nature of the assay: Effect on 5-HIAA/5-HT turnover in Striatum of rat brain, expressed as percent of control. The class given is functional. Summed up: as §5
The species named for assay [23] is Rattus norvegicus. Nature of the assay: Effect on 5-HTP turnover in Striatum of rat brain, expressed as percent of control. Type of assay: functional. Summed up:
as §5

Assay [24] has as its target 5-hydroxytryptamine receptor 7 (Rattus norvegicus, UniProt P32305). Nature of the assay: Binding affinity against 5-hydroxytryptamine 7 receptor using from CHO cell membranes [3H]5-HT as the radioligand. Summed up: as §1

Values joined by “and” are separate entries in the source; they are usually repeats but may differ in a detail not shown here. Identical values can stand only once.

A word on the Ki: it is a dissociation constant, usually derived from enzyme kinetics or from competition with a known ligand.

Chain of 5-hydroxytryptamine receptor 6 (P31388 whole entry): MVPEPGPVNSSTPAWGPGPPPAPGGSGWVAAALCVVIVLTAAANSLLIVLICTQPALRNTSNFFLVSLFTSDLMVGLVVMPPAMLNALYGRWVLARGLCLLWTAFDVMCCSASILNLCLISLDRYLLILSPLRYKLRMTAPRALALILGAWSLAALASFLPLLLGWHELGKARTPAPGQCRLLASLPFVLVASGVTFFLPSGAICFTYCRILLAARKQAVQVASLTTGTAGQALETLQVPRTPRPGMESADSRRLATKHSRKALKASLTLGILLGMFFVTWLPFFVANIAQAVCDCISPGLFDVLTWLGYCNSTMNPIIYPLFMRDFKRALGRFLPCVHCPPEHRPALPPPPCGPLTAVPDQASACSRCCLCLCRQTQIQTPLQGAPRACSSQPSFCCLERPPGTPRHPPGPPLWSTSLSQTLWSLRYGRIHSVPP
Chain of 5-hydroxytryptamine receptor 7 (P32305 whole entry): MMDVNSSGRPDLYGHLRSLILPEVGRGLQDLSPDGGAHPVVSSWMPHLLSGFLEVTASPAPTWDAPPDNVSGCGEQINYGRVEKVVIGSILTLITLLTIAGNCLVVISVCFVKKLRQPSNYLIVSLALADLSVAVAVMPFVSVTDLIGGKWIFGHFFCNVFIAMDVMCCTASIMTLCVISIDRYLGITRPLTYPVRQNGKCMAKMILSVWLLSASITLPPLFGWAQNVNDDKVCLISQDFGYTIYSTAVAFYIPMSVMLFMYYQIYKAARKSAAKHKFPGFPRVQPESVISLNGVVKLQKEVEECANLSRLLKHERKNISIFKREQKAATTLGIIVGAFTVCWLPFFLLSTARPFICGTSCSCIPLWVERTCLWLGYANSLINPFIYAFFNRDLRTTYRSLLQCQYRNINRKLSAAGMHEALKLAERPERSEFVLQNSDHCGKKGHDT
Chain of Muscarinic acetylcholine receptor M3 (P08483 whole entry): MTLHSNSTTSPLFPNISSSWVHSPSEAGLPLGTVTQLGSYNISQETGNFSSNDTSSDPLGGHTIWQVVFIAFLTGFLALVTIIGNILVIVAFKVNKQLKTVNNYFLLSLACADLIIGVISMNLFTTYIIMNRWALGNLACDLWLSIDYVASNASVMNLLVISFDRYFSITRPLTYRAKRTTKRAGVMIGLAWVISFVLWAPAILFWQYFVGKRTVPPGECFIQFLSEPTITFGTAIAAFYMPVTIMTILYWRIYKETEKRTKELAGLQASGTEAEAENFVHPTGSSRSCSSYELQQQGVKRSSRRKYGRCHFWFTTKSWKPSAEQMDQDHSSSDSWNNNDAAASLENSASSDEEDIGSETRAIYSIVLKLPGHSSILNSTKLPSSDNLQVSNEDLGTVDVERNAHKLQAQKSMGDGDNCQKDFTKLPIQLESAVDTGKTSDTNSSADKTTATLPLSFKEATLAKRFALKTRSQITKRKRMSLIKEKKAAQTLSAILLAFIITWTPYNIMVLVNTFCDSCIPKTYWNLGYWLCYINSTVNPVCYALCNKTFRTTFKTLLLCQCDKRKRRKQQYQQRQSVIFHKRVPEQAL

Turning to `C1=C(CN2CCOCC2)COc2c1cccc2OC[C@H]1CNCCO1.CS(=O)(=O)O`, the results for the Ki in [1], in [15] and in [24] were more than 3 µM, more than 1 µM and more than 3 µM, respectively. Moreover, the Potentiation was found to be 1.11 in [2], 0.99 in [10], 1.44 in assay [11] and 1.23 in [12]. The Ratio of stimulation in [3] is 1.12 and 0.8; in assay [4], 1.28 and 1.39. In addition, the values for the Control in assay [5], in assay [6] and in assay [7] were 153%, 131% and 115%, respectively. Also, the Activity is 149% and 107% in assay [8]; 149% and 161% in assay [9]; 161% in assay [13]; 142% in assay [14]; 142% in assay [18]; 148% in assay [19]. For the same molecule, the Activity in assay [20] is on record as 166%; in assay [21], 140%; in assay [22] it was 145%; in [23], 142%. Besides, the “No. of WDS/60 min” value in [16] stood at 17; in [17] it was 9.2.

For the origin of these results see ChEMBL document CHEMBL1131235, “(R)-(+)-2-[[[3-(Morpholinomethyl)-2H-chromen-8-yl]oxy]methyl] morpholine methanesulfonate: a new selective rat 5-hydroxytryptamine1B receptor antagonist” (J Med Chem, 1998).
